Experimental data published in ChEMBL document CHEMBL5260806, “Hydrogen peroxide activated quinone methide precursors with enhanced DNA cross-linking capability and cytotoxicity towards cancer cells” (Eur J Med Chem, 2017).

Columns and labels:
Format in all cases: functional
[1] = system: DNA; experiment: Potentiation of H2O2 induced [32P]-labeled 49-mer oligonucleotide duplex DNA 25 (unknown origin) interstrand cross-linking at pH 8 in phosphate buffer solution assessed as rate constant and measured for 24 hrs by PAGE analysis
[2] = system: HL-60; experiment: Anticancer activity against human HL-60 cells assessed as cell growth inhibition at 10 uM incubated for 48 hrs by sulforhodamine B assay; details: read-out: GI
Procedure, shortened: (§1)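 NCI-60 screen: cell lines grown in RPMI 1640 with 5% FBS and 2 mM L-glutamine, plated in 96-well plates at 5,000–40,000 cells/well depending on doubling time. Each line has one single-dose arm at 10 µM and one dose-response arm giving GI50.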

[3] = system: SR; experiment: Anticancer activity against human SR cells assessed as cell growth inhibition at 10 uM incubated for 48 hrs by sulforhodamine B assay; details: read-out: GI
[4] = system: NCI-H322M; experiment: Anticancer activity against human NCI-H322M cells assessed as cell growth inhibition at 10 uM incubated for 48 hrs by sulforhodamine B assay; details: read-out: GI
Procedure, shortened: (§2)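 NCI DTP 60-cell-line screen run at National Cancer Institute. Cells grown in RPMI 1640 with 5% fetal bovine serum and 2 mM L-glutamine, seeded at 5,000–40,000 cells/well depending on doubling time. Single-dose screen at 10 µM gives growth percentage; dose-response series gives GI50.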

[5] = system: SF-268; experiment: Anticancer activity against human SF-268 cells assessed as cell growth inhibition at 10 uM incubated for 48 hrs by sulforhodamine B assay; details: read-out: GI; procedure, shortened: as §2
[6] = system: SF-295; experiment: Anticancer activity against human SF-295 cells assessed as cell growth inhibition at 10 uM incubated for 48 hrs by sulforhodamine B assay; details: read-out: GI; procedure, shortened: as §2
[7] = system: SF-539; experiment: Anticancer activity against human SF-539 cells assessed as cell growth inhibition at 10 uM incubated for 48 hrs by sulforhodamine B assay; details: read-out: GI; procedure, shortened: as §2
[8] = system: LOX IMVI; experiment: Anticancer activity against human LOX IMVI cells assessed as cell growth inhibition at 10 uM incubated for 48 hrs by sulforhodamine B assay; details: read-out: GI; procedure, shortened: as §1
[9] = system: SK-MEL-28; experiment: Anticancer activity against human SK-MEL-28 cells assessed as cell growth inhibition at 10 uM incubated for 48 hrs by sulforhodamine B assay; details: read-out: GI; procedure, shortened: as §2
[10] = system: IGROV-1; experiment: Anticancer activity against human IGROV-1 cells assessed as cell growth inhibition at 10 uM incubated for 48 hrs by sulforhodamine B assay; details: read-out: GI; procedure, shortened: as §1
[11] = system: OVCAR-8; experiment: Anticancer activity against human OVCAR-8 cells assessed as cell growth inhibition at 10 uM incubated for 48 hrs by sulforhodamine B assay; details: read-out: GI; procedure, shortened: as §2
[12] = system: SK-OV-3; experiment: Anticancer activity against human SK-OV-3 cells assessed as cell growth inhibition at 10 uM incubated for 48 hrs by sulforhodamine B assay; details: read-out: GI; procedure, shortened: as §2
[13] = system: 786-0; experiment: Anticancer activity against human 786-0 cells assessed as cell growth inhibition at 10 uM incubated for 48 hrs by sulforhodamine B assay; details: read-out: GI; procedure, shortened: as §1
[14] = system: A498; experiment: Anticancer activity against human A498 cells assessed as cell growth inhibition at 10 uM incubated for 48 hrs by sulforhodamine B assay; details: read-out: GI; procedure, shortened: as §1
[15] = system: BT-549; experiment: Anticancer activity against human BT-549 cells assessed as cell growth inhibition at 10 uM incubated for 48 hrs by sulforhodamine B assay; details: read-out: GI; procedure, shortened: as §1
[16] = system: EKVX; experiment: Anticancer activity against human EKVX cells assessed as cell growth inhibition at 10 uM incubated for 48 hrs by sulforhodamine B assay; details: read-out: GI; procedure, shortened: as §1
[17] = system: HOP-92; experiment: Anticancer activity against human HOP-92 cells assessed as cell growth inhibition at 10 uM incubated for 48 hrs by sulforhodamine B assay; details: read-out: GI; procedure, shortened: as §1
[18] = system: Malme-3M; experiment: Anticancer activity against human Malme-3M cells assessed as cell growth inhibition at 10 uM incubated for 48 hrs by sulforhodamine B assay; details: read-out: GI; procedure, shortened: as §2
[19] = system: A549; experiment: Anticancer activity against human A549 cells assessed as cell growth inhibition incubated for 48 hrs by sulforhodamine B assay; procedure, shortened: as §1
[20] = system: NCI-H460; experiment: Anticancer activity against human NCI-H460 cells assessed as cell growth inhibition incubated for 48 hrs by sulforhodamine B assay; procedure, shortened: as §2
[21] = system: HCC 2998; experiment: Anticancer activity against human HCC 2998 cells assessed as cell growth inhibition incubated for 48 hrs by sulforhodamine B assay; procedure, shortened: as §1
[22] = system: HT-29; experiment: Anticancer activity against human HT-29 cells assessed as cell growth inhibition incubated for 48 hrs by sulforhodamine B assay; procedure, shortened: as §1
[23] = system: KM12; experiment: Anticancer activity against human KM12 cells assessed as cell growth inhibition incubated for 48 hrs by sulforhodamine B assay; procedure, shortened: as §1
[24] = system: SW-620; experiment: Anticancer activity against human SW620 cells assessed as cell growth inhibition incubated for 48 hrs by sulforhodamine B assay
[25] = system: SF-268; experiment: Anticancer activity against human SF-268 cells assessed as cell growth inhibition incubated for 48 hrs by sulforhodamine B assay; procedure, shortened: as §2
[26] = system: U-251; experiment: Anticancer activity against human U-251 cells assessed as cell growth inhibition incubated for 48 hrs by sulforhodamine B assay
[27] = system: LOX IMVI; experiment: Anticancer activity against human LOX IMVI cells assessed as cell growth inhibition incubated for 48 hrs by sulforhodamine B assay; procedure, shortened: as §1
[28] = system: SK-MEL-5; experiment: Anticancer activity against human SK-MEL-5 cells assessed as cell growth inhibition incubated for 48 hrs by sulforhodamine B assay; procedure, shortened: as §2
[29] = system: UACC-257; experiment: Anticancer activity against human UACC-257 cells assessed as cell growth inhibition incubated for 48 hrs by sulforhodamine B assay
[30] = system: UACC-62; experiment: Anticancer activity against human UACC-62 cells assessed as cell growth inhibition incubated for 48 hrs by sulforhodamine B assay
[31] = system: OVCAR-4; experiment: Anticancer activity against human OVCAR-4 cells assessed as cell growth inhibition incubated for 48 hrs by sulforhodamine B assay; procedure, shortened: as §2
[32] = system: OVCAR-5; experiment: Anticancer activity against human OVCAR-5 cells assessed as cell growth inhibition incubated for 48 hrs by sulforhodamine B assay; procedure, shortened: as §2
[33] = system: SK-OV-3; experiment: Anticancer activity against human SK-OV-3 cells assessed as cell growth inhibition incubated for 48 hrs by sulforhodamine B assay
[34] = system: TK-10; experiment: Anticancer activity against human TK-10 cells assessed as cell growth inhibition incubated for 48 hrs by sulforhodamine B assay
[35] = system: PC-3; experiment: Anticancer activity against human PC-3 cells assessed as cell growth inhibition incubated for 48 hrs by sulforhodamine B assay; procedure, shortened: as §2
[36] = system: T47D; experiment: Anticancer activity against human T47D cells assessed as cell growth inhibition incubated for 48 hrs by sulforhodamine B assay
[37] = system: MDA-MB-468; experiment: Anticancer activity against human MDA-MB-468 cells assessed as cell growth inhibition incubated for 48 hrs by sulforhodamine B assay; procedure, shortened: as §2
[38] = system: HOP-92; experiment: Anticancer activity against human HOP-92 cells assessed as cell growth inhibition incubated for 48 hrs by sulforhodamine B assay; procedure, shortened: as §1
[39] = Anticancer activity against human CLL cells assessed as reduction in cell viability incubated for 24 hrs by Annexin/PI staining based fluorescence assay
Procedure, shortened: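 CLL lymphocytes were taken from patients' peripheral blood (n=3) by Ficoll-Hypaque, suspended in 10% autologous plasma in RPMI, and exposed to 1, 5, 10, 20, 50 and 100 µM. Viability was measured by annexin V/propidium iodide binding. IC50 comes from one representative patient.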

[40] = system: DNA; experiment: Induction of [32P]-labeled 49-mer oligonucleotide duplex DNA 25 (unknown origin) interstrand cross-linking at 2 mM for 48 hrs in presence of 2mM H2O2 by PAGE

GI50 [19]: 2000 nM
GI50 [20]: 2000 nM
GI50 [21]: 2000 nM
GI50 [22]: 2000 nM
GI50 [24]: 2000 nM
GI50 [26]: 2000 nM
GI50 [28]: 2000 nM
GI50 [31]: 2000 nM
GI50 [32]: 2000 nM
GI50 [33]: 2000 nM
GI50 [35]: 2000 nM
GI50 [36]: 2000 nM
GI50 [37]: 2000 nM
Structure (SMILES): COc1cc(CBr)c(B2OC(C)(C)C(C)(C)O2)c(CBr)c1
Ka [1]: 0.000237 s⁻¹
inhibition of growth at 10 µM [2]: < 50%
inhibition of growth at 10 µM [3]: < 50%
inhibition of growth at 10 µM [4]: < 50%
inhibition of growth at 10 µM [5]: < 50%
inhibition of growth at 10 µM [6]: < 50%
inhibition of growth at 10 µM [7]: < 50%
inhibition of growth at 10 µM [8]: < 50%
inhibition of growth at 10 µM [9]: < 50%
inhibition of growth at 10 µM [10]: < 50%
inhibition of growth at 10 µM [11]: < 50%
inhibition of growth at 10 µM [12]: < 50%
inhibition of growth at 10 µM [13]: < 50%
inhibition of growth at 10 µM [14]: < 50%
inhibition of growth at 10 µM [15]: < 50%
inhibition of growth at 10 µM [16]: < 50%
inhibition of growth at 10 µM [17]: < 50%
inhibition of growth at 10 µM [18]: < 50%
GI50 [23]: 2000 nM
GI50 [25]: 2000 nM
GI50 [27]: 2000 nM
GI50 [29]: 2000 nM
GI50 [30]: 2000 nM
GI50 [34]: 2000 nM
GI50 [38]: 2000 nM
IC50 [39]: 28400 nM
Activity [40]: 36%
